Seven molecules from ChEMBL document CHEMBL1255364, “Delayed development of linezolid resistance in Staphylococcus aureus following exposure to low levels of antimicrobial agents” (2008) can be followed below.

≈ marks a conversion by molar mass, not a printed value. Calls of active or inactive are those of the source. No cut-off for these calls is given here.

Assay [1] relates to Staphylococcus aureus. Nature of the assay: Suppression of drug resistance development in Staphylococcus aureus RN4220 assessed as assessed as prolonged length of subculture to develop Linezolid resistance at 0.25 times IC50.
Assay [2] deals with Staphylococcus aureus. As to the kind of experiment: Suppression of drug resistance development in Staphylococcus aureus RN4220 assessed as prolonged length of subculture to develop Linezolid resistance at 4 times MIC and 0.25 times IC50 after 25 days. It counts as functional, organism-based. The procedure, abridged: (§1)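 Stationary-phase MHB cultures were exposed for 6 h to linezolid at 4× MIC, with secondary agent(s) at 0.25× IC50. IC50 was the concentration halving growth rate by culture absorbance. A 5 μl aliquot was transferred to fresh drug-free medium and the cycle repeated. […] Four runs were done, with days to resistance averaged to the nearest day.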

Assay [3] has as its system Staphylococcus aureus. As to the kind of experiment: Suppression of resistance related recombination in Staphylococcus aureus RN4220 at 0.25 times IC50 at 42 degC.
Assay [4] relates to Staphylococcus aureus. As to the kind of experiment: Suppression of drug resistance development in recA-deficient Staphylococcus aureus KB103 assessed as prolonged length of subculture to develop Linezolid resistance at 4 times MIC and 0.25 times IC50 after 20 days. Format: functional, organism-based. The method in brief: as §1
The subject of assay [5] is Staphylococcus aureus. Nature of the assay: Suppression of drug resistance development in Staphylococcus aureus isolate EMRAS-15 assessed as prolonged length of subculture to develop Linezolid resistance at 4 times MIC and 0.25 times IC50 after 25 days. It counts as functional, organism-based. The method in brief:
as §1

Assay [6] relates to Staphylococcus aureus. As to the kind of experiment: Suppression of drug resistance development in Staphylococcus aureus RN4220 assessed as assessed as prolonged length of subculture to develop Linezolid resistance at 0.25 times MIC. It counts as functional.
Assay [7] has as its system Staphylococcus aureus. As to the kind of experiment: Antibacterial activity against Staphylococcus aureus KM183 after 18 to 24 hrs by broth microdilution method selected after 16 ug/ml drug exposure for 6 hrs by culture absorbance method. It counts as functional. The procedure, abridged: (§2)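 Broth microdilution in Mueller-Hinton broth per BSAC guidelines. MIC read as the lowest concentration completely inhibiting visible growth after 18 to 24 h at 37°C. Strains were linezolid-selected derivatives recovered from repeated 6-h linezolid exposure cycles.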

Assay [8] has as its system Staphylococcus aureus. As to the kind of experiment: Antibacterial activity against Staphylococcus aureus KM51 after 18 to 24 hrs by broth microdilution method selected after 16 ug/ml drug exposure for 6 hrs by culture absorbance method. Format: functional. The method in brief:
as §2

The subject of assay [9] is Staphylococcus aureus. As to the kind of experiment: Suppression of drug resistance development in LZD intermediate-resistant Staphylococcus aureus KM183 assessed as prolonged length of subculture to develop Linezolid resistance at 4 times MIC and 0.25 times IC50 after 8 days. Format: functional, organism-based. The procedure, abridged: as §1
Assay [10] deals with Staphylococcus aureus. As to the kind of experiment: Antibacterial activity against Staphylococcus aureus KM50 after 18 to 24 hrs by broth microdilution method selected after 16 ug/ml drug exposure for 6 hrs by culture absorbance method. Format: functional. The method in brief:
as §2

The test system of assay [11] is Staphylococcus aureus. As to the kind of experiment: Antibacterial activity against Staphylococcus aureus KM187 after 18 to 24 hrs by broth microdilution method selected after 16 ug/ml drug exposure for 6 hrs by culture absorbance method. It counts as functional. The procedure, abridged: as §2
The test system of assay [12] is Staphylococcus aureus. Nature of the assay: Antibacterial activity against Staphylococcus aureus KM52 after 18 to 24 hrs by broth microdilution method selected after 16 ug/ml drug exposure for 6 hrs by culture absorbance method. It counts as functional. The procedure, abridged: as §2
The test system of assay [13] is Staphylococcus aureus. Nature of the assay: Antibacterial activity against Staphylococcus aureus KM53 after 18 to 24 hrs by broth microdilution method selected after 16 ug/ml drug exposure for 6 hrs by culture absorbance method. Format: functional. The procedure, abridged: as §2

As for `CO[C@@H]1[C@@H](OC(N)=O)[C@@H](O)[C@H](Oc2ccc3c(O)c(NC(=O)c4ccc(O)c(CC=C(C)C)c4)c(=O)oc3c2C)OC1(C)C` [NOVOBIOCIN], the Time in assay [1] amounted to 14 days.
With `CC(=O)O[C@H]1C[C@@]2(C)[C@@H](C[C@@H](O)[C@H]3[C@@]4(C)CC[C@@H](O)[C@@H](C)[C@@H]4CC[C@@]32C)/C1=C(\CCC=C(C)C)C(=O)O`, the outcome in assay [2], in assay [4] and in assay [5] was Active. Moreover, the inhibition entry in assay [3] was “Active”.
As to GENTAMICIN, in [6], the TIME came out at 336 h.
Regarding `CN(C)[C@@H]1C(O)=C(C(N)=O)C(=O)[C@@]2(O)C(O)=C3C(=O)c4c(O)cccc4[C@@](C)(O)[C@H]3C[C@@H]12` [TETRACYCLINE], the Time in assay [1] turned out to be 14 days.
With `O=C(O)c1cn(C2CC2)c2cc(N3CCNCC3)c(F)cc2c1=O` [CIPROFLOXACIN], the Time in assay [1] was found to be 14 days.
Consider `CC(=O)NC[C@H]1CN(c2ccc(N3CCOCC3)c(F)c2)C(=O)O1` [LINEZOLID], for which the minimum inhibitory concentration (MIC) was found to be 16 µg/mL (≈ 47.4 µM) in assay [7]; 32 µg/mL (≈ 94.9 µM) in assay [8]; 32 µg/mL (≈ 94.9 µM) in assay [10]; 32 µg/mL (≈ 94.9 µM) in assay [11]; 32 µg/mL (≈ 94.9 µM) in assay [12]; 32 µg/mL (≈ 94.9 µM) in [13]. The result in [9] and in assay [4] was Active.
`CO[C@H]1/C=C/O[C@@]2(C)Oc3c(C)c(O)c4c(O)c(c(/C=N/N5CCN(C)CC5)c(O)c4c3C2=O)NC(=O)/C(C)=C\C=C\[C@H](C)[C@H](O)[C@@H](C)[C@@H](O)[C@@H](C)[C@H](OC(C)=O)[C@@H]1C`: the result in [2] and in assay [4] was Active. Further, the inhibition entry in [3] was “Active”.
